From ChEMBL document CHEMBL3856275, “Discovery of Second Generation Reversible Covalent DPP1 Inhibitors Leading to an Oxazepane Amidoacetonitrile Based Clinical Candidate (AZD7986)” (J Med Chem, 2016)
≈ marks a conversion by molar mass, not a printed value.

What was measured:
[1] = Protein binding in human plasma at 10 uM after 6 hrs by LC-MS/MS method; type: ADME, cell-free; conditions: read-out: PPB (converted)
[2] = Protein binding in dog plasma at 10 uM after 6 hrs by LC-MS/MS method; type: ADME, cell-free, Canis lupus familiaris; conditions: read-out: PPB (converted)
[3] = Clearance in Han Wistar rat at 1 mg/kg, iv and 3 mg/kg, po; type: ADME, organism-based; conditions: in vivo
How it was run: (§1)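 Han Wistar rat PK with 1 mg/kg iv and 3 mg/kg po doses, both in pH3 buffer. Clearance is given in ml/min/kg, Vss in L/kg and t1/2 in h.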

[4] = Volume of distribution at steady state in Han Wistar rat at 1 mg/kg, iv and 3 mg/kg, po; type: ADME, organism-based; conditions: in vivo, read-out: Vdss; how it was run: as §1
[5] = Half life in Han Wistar rat at 1 mg/kg, iv and 3 mg/kg, po; type: ADME, organism-based; conditions: in vivo; how it was run: as §1
[6] = molecular target: T1, Dipeptidyl peptidase 1 (Mus musculus, UniProt P97821); assay: Inhibition of mouse DPP1 using Gly-Arg-AMC as substrate preincubated for 30 mins followed by substrate addition by fluorometric assay
T1 sequence (P97821 whole entry): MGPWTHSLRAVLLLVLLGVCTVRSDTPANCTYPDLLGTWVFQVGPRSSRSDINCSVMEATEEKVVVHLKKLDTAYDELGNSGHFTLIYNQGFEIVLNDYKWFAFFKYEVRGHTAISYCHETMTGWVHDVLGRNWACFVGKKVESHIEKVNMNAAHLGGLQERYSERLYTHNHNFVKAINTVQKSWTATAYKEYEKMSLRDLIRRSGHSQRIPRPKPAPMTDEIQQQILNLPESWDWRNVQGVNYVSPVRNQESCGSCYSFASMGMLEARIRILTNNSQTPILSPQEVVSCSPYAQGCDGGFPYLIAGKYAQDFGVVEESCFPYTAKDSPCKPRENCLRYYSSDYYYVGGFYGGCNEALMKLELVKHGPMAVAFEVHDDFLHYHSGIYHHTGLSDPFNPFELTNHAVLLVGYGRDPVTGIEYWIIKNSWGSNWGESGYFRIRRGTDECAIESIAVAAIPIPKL
How it was run: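 Recombinant mouse DPP1 enzyme, tested under the same conditions as the human assay. Fluorometric assay in piperazine-based buffer.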

[7] = molecular target: Dipeptidyl peptidase 1 (Canis lupus familiaris, UniProt O97578); assay: Inhibition of dog DPP1 using Gly-Arg-AMC as substrate preincubated for 30 mins followed by substrate addition by fluorometric assay
Chain of Dipeptidyl peptidase 1 (Canis lupus familiaris, UniProt O97578) (O97578 1-109 limits assumed): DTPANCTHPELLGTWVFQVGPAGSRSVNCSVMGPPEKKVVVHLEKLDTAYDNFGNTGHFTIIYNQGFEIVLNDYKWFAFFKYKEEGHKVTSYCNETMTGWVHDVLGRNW
Chain of Dipeptidyl peptidase 1 (Canis lupus familiaris, UniProt O97578) (O97578 200-366 limits assumed): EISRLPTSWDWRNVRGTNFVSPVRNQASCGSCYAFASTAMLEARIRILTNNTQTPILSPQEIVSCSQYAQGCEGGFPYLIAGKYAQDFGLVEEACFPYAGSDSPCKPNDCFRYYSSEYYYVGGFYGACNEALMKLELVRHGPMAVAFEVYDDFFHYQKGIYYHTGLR
Chain of Dipeptidyl peptidase 1 (Canis lupus familiaris, UniProt O97578) (O97578 367-435 limits assumed): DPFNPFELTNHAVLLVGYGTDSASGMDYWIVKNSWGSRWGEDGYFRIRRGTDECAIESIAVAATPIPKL
How it was run: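 Recombinant dog DPP1 enzyme, run under the same conditions as the human isolated-enzyme assay in a piperazine-based buffer. Compound and enzyme pre-incubated 30 min at rt. Fluorescent dipeptide substrate Gly-Arg-AMC then added and fluorescence read. pIC50 obtained by curve fitting.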

[8] = Inhibition of rabbit DPP1 expressed in CHO cells using Gly-Arg-AMC as substrate preincubated for 30 mins followed by substrate addition by fluorometric assay; type: cell-based, Oryctolagus cuniculus
[9] = molecular target: T2, Cathepsin K (Homo sapiens, UniProt P43235); assay: Inhibition of human recombinant cathepsin K
T2 sequence (P43235 whole entry): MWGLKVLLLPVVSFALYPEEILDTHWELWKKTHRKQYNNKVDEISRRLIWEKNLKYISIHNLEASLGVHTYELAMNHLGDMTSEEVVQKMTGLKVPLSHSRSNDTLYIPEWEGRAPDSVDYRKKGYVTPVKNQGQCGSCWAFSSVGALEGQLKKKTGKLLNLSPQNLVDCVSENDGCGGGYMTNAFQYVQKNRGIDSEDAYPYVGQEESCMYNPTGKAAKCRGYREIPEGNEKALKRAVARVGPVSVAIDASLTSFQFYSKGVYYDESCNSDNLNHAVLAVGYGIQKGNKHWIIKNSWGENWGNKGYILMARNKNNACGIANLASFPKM

[10] = molecular target: T3, Cathepsin G (Homo sapiens, UniProt P08311); assay: Inhibition of human recombinant cathepsin G
T3 sequence (P08311 whole entry): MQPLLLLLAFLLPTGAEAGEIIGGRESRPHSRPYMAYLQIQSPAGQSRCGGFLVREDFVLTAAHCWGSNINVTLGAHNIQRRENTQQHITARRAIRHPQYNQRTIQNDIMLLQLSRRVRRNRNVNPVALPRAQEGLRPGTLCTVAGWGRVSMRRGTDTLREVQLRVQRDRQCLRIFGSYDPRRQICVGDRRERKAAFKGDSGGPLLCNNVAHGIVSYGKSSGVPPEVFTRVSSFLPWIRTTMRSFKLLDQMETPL

[11] = Intrinsic clearance in human hepatocytes at 1 uM after 5 to 120 mins by LC-MS/MS method; type: ADME, cell-based, Hepatocyte
How it was run: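 Intrinsic clearance in human hepatocytes, given in µL/min/10^6 cells.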

[12] = Apparent permeability across basolateral to apical side in human Caco2 cells at 10 uM after 2 hrs by LC-MS/MS method; type: ADME, cell-based; conditions: Caco-2
How it was run: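 Caco-2 bidirectional permeability run as P_app, given in cm/s x 10^-6.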

[13] = Clearance in Sprague-Dawley rat at 1 mg/kg, iv or 3 mg/kg, po; type: ADME, organism-based; conditions: in vivo
[14] = Volume of distribution at steady state in Sprague-Dawley rat at 1 mg/kg, iv or 3 mg/kg, po; type: ADME, organism-based; conditions: in vivo, read-out: Vdss
[15] = Half life in Sprague-Dawley rat at 1 mg/kg, iv or 3 mg/kg, po; type: ADME, organism-based; conditions: in vivo
[16] = molecular target: Dipeptidyl peptidase 1 (Homo sapiens, UniProt P53634)
Chain of Dipeptidyl peptidase 1 (Homo sapiens, UniProt P53634) (P53634 25-134 limits assumed): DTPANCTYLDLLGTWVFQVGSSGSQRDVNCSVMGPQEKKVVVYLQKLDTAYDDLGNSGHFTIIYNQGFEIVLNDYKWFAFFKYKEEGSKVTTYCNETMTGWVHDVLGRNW
Chain of Dipeptidyl peptidase 1 (Homo sapiens, UniProt P53634) (P53634 231-394 limits assumed): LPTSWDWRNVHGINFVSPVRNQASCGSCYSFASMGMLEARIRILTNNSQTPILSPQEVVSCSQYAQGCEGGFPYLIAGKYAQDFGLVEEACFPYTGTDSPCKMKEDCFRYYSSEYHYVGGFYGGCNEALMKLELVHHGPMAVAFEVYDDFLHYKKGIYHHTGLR
Chain of Dipeptidyl peptidase 1 (Homo sapiens, UniProt P53634) (P53634 395-463 limits assumed): as the sequence (O97578 367-435 limits assumed) above, with S37T, R38G, D42N counted along it

[17] = physchem; conditions: phosphate buffered saline, pH 7.4
[18] = physchem; conditions: octanol/water, pH 7.4

Compound: Cn1c(=O)oc2ccc(-c3ccc(C[C@@H](C#N)NC(=O)[C@@H]4CNCCCO4)cc3)cc21 [BRENSOCATIB]
- fraction unbound at 6 h, 10 µM [1]: 0.13
- fraction unbound at 6 h, 10 µM [2]: 0.3
- clearance [3]: 7 mL/min/kg
- Vd [4]: 2.5 L/kg
- half-life [5]: 5 h
- IC50 [6]: 25.1 nM
- IC50 [7]: 15.8 nM
- pIC50 [8]: 7.8
- IC50 [9]: > 20000 nM
- IC50 [10]: > 20000 nM
- CLH [11]: < 1 µL/min/1e6 cells
- Papp B→A at 2 h, 10 µM [12]: 27 ×10⁻⁶ cm/s
- clearance [13]: 1 mL/min/kg
- Vd [14]: 1 L/kg
- half-life [15]: 7 h
- T1/2 [16]: 3 min
- solubility kinetic at 2 h [17]: 180 µM (≈ 75.7 µg/mL)
- logD at 10 µM [18]: 0.8
